Among the data in ChEMBL document CHEMBL1148068, “Bistramides A, B, C, D, and K: a new class of bioactive cyclic polyethers from Lissoclinum bistratum” (J Nat Prod, 1994) are IC50, Activity and T/C values, retold here.

In test [1] the test system is KB. As to the kind of experiment: Cytotoxicity against human KB cells after 72 hrs by MTT assay. The test is classed as functional, cell-based. In a few lines: (§1)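 Cells were seeded in microtiter plates at 0.1 × 10^3 cells/ml. Growth was estimated at 72 h by MTT conversion to formazan. Values are means of 3 experiments.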
Background: Tetrazolium dyes change colour on reduction, which living cells bring about.

In test [2] the test system is P388. Briefly: Cytotoxicity against mouse P388 cells after 72 hrs by MTT assay. The test is classed as functional, cell-based. As to conditions: P388, 72 h. In a few lines:
as §1

For test [3], the system named is P388. As to the kind of experiment: Cytotoxicity against mouse doxorubicin resistant P388 cells after 72 hrs by MTT assay. The test is classed as functional, cell-based. As to conditions: P388, 72 h. In outline: as §1
In test [4] the test system is B16. As to the kind of experiment: Cytotoxicity against mouse B16 cells after 72 hrs by MTT assay. The test is classed as functional, cell-based. As to conditions: B16, 72 h. In a few lines:
as §1

Test [5] relates to HT-29. As to the kind of experiment: Cytotoxicity against human HT-29 cells after 72 hrs by MTT assay. The test is classed as functional, cell-based. As to conditions: HT-29, 72 h. In outline:
as §1

Test [6] is described as follows: Cytotoxicity against human NSCLC-N6 cells after 72 hrs by MTT assay. The test is classed as functional, cell-based. As to conditions: NSCLC-N6, 72 h. In a few lines:
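Cells originated from a nude-mouse graft and were cultured in RPMI 1640 with 5% fetal calf serum, penicillin, streptomycin and 2 mM glutamine. They were seeded in microtiter plates at 0.1 × 10^3 cells/ml. Growth was read by MTT-to-formazan conversion at 72 h. Values are means of 3 experiments.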

The nature of test [7]: Cell cycle arrest in human NSCLC-N6 cells assessed as reduction in accumulation at S phase by flow cytometry. The test is classed as functional, cell-based. In outline: (§2)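 NSCLC-N6 cells were grown in RPMI 1640 with 5% FCS, penicillin, streptomycin and 2 mM glutamine. 0.8 × 10^3 cells were cultured in flasks with or without compound for 48 h. Medium was removed and cells stained in situ with Vindelov solution. DNA content of 2000 nuclei was measured by flow cytometry to give DNA histograms.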
On the technique in general: A flow cytometer gives signals particle by particle.

The nature of test [8]: Cell cycle arrest in human NSCLC-N6 cells assessed as increase in accumulation at G2M phase by flow cytometry. The test is classed as functional, cell-based. In a few lines:
as §2

Test [9] has as its system NSCLC-N6. As to the kind of experiment: Induction of polyploidy in human NSCLC-N6 cells assessed as 4N chromosome levels at 1 ug/ml by DNA cytogram. The test is classed as functional, cell-based. In a few lines: as §2
For test [10], the system named is P388. Briefly: Antitumor activity against mouse P388 cells xenografted mouse at 0.4 mg/kg, ip administered as 3 doses. The test is classed as functional. As to conditions: route intraperitoneal.
Test [11] is described as follows: Antitumor activity against human NSCLC-N6 cells xenografted mouse at 20 mg/kg, iv administered as 4 doses measured after 30 days. The test is classed as functional. In a few lines: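 Nude mice carried sc NSCLC-N6 xenografts, serially passaged as mechanically dispersed tumour (about 1 g in 4.8 ml saline, 0.2 ml per mouse). Six mice per group were treated once tumours reached 50–200 mm3. Each received 20 mg/kg iv on days 1, 5, 9 and 11 (4 doses), in physiological saline with 2% DMSO.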
Background: A xenograft is tissue or cells of one species grown in another, often human tumour cells in immunodeficient mice.

The nature of test [12]: Cell cycle arrest in human NSCLC-N6 cells assessed as accumulation at G1 phase by flow cytometry. The test is classed as functional, cell-based. In a few lines:
as §2

The nature of test [13]: Antitumor activity against human NSCLC-N6 cells xenografted mouse at 10 mg/kg/day, ip administered for 16 days measured after 30 days. As to conditions: route intraperitoneal. The test is classed as functional. In outline: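 NSCLC-N6 tumour maintained by serial sc transplant in nude mice: 0.2 ml of a suspension from about 1 g of mechanically dispersed excised tumour in 4.8 ml sterile saline. Groups of six mice were treated once tumours reached 50–200 mm3. Dosing was 10 mg/kg ip daily on days 1–16, in physiological saline with 2% DMSO.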

≈ marks a conversion by molar mass, not a printed value. Calls of active or inactive are those of the source. The calls are words filed in the database; no cut-off is given here. Bounds are passed on as bounds.

As usually defined, the IC50 is the concentration needed to halve the response being measured. A higher IC50 goes with a need for much substance. Broadly, the T/C is the ratio of treated to control. As for `C/C=C/C(=O)C[C@H]1CC[C@H](C)[C@H](CC(=O)NC[C@H](O)[C@H](C)C(=O)NCCC[C@H]2O[C@@]3(CCC[C@H](CC[C@H](C)/C=C(\C)[C@H](C)O)O3)CC[C@@H]2C)O1` [BISTRAMIDE A], the IC50 turned out to be 0.53 µg/mL (≈ 0.752 µM) in test [1]; 0.2 µg/mL (≈ 0.284 µM) in test [2]; 0.05 µg/mL (≈ 0.0709 µM) in test [3]; 0.1 µg/mL (≈ 0.142 µM) in [4]; 0.32 µg/mL (≈ 0.454 µM) in test [5]; 0.03 µg/mL (≈ 0.0426 µM) in [6]. In addition, the outcome in [7], in [8] and in test [9] was Active. This compound also registered a T/C in test [10] of 118%.
In the case of `CCCC(=O)CC1CCC(C)C(CC(=O)NCC(O)C(C)C(=O)NCCCC2OC3(CCCC(CCC(C)/C=C(\C)C(C)O)O3)CCC2C)O1` (stereo unspecified) [BISTRAMIDE B], the IC50 in [1] stood at 2.1 µg/mL (≈ 2.97 µM); in test [2], 0.2 µg/mL (≈ 0.283 µM); in test [3], 1.16 µg/mL (≈ 1.64 µM); in [4] it was 1.2 µg/mL (≈ 1.7 µM); in [5], 0.71 µg/mL (≈ 1 µM); in test [6] it was 0.32 µg/mL (≈ 0.453 µM). In addition, the result in test [7] was Active.
On to `C/C=C/C(=O)C[C@H]1CC[C@H](C)[C@H](CC(=O)NC[C@H](O)[C@H](C)C(=O)NCCC[C@H]2O[C@@]3(CCC[C@@H](CC[C@H](C)/C=C(\C)C(C)=O)O3)CC[C@@H]2C)O1` [BISTRAMIDE C], for which the IC50 turned out to be 0.65 µg/mL (≈ 0.925 µM) in [1]; 0.02 µg/mL (≈ 0.0285 µM) in [2]; 0.05 µg/mL (≈ 0.0711 µM) in [3]; 0.06 µg/mL (≈ 0.0854 µM) in test [4]; 0.5 µg/mL (≈ 0.711 µM) in test [5]; 0.05 µg/mL (≈ 0.0711 µM) in test [6]. In addition, in test [7], the result was Active.
With `C/C=C/[C@H](O)CC1CCC(C)C(CC(=O)NCC(O)C(C)C(=O)NCCCC2OC3(CCCC(CCC(C)/C=C(\C)C(C)O)O3)CCC2C)O1` (stereo partly specified) [BISTRAMIDE D], the IC50 in test [1] turned out to be 10 µg/mL (≈ 14.1 µM); in test [2] it was 0.36 µg/mL (≈ 0.509 µM); in test [3], 5.82 µg/mL (≈ 8.23 µM); in test [4], 0.1 µg/mL (≈ 0.141 µM); in [5], 2.76 µg/mL (≈ 3.9 µM); in test [6] it was 3.43 µg/mL (≈ 4.85 µM). For the same compound, the outcome in test [7] was Active. The compound also showed a T/C in test [11] of 53%.
On to `C/C=C/C(O)C/C=C/CC(C)C(O)CC(=O)NCC(O)C(C)C(=O)NCCCC1OC2(CCCC(CCC(C)/C=C(\C)C(C)O)O2)CCC1C` (stereo unspecified) [BISTRAMIDE K], for which the IC50 in [1] was greater than 10 µg/mL; in test [2], 0.57 µg/mL (≈ 0.806 µM); in test [3] it was greater than 10 µg/mL; in test [4], 1.9 µg/mL (≈ 2.69 µM); in test [5], 5.6 µg/mL (≈ 7.92 µM); in test [6], 3.23 µg/mL (≈ 4.57 µM). Further, the result in test [12] was Active. In test [13], this compound returned a T/C of 49%.
Take `Sc1ncnc2nc[nH]c12` [MERCAPTOPURINE ANHYDROUS]: the IC50 was determined as 0.55 µg/mL (≈ 3.61 µM) in [1]; 0.7 µg/mL (≈ 4.6 µM) in [2]; 0.26 µg/mL (≈ 1.71 µM) in test [3]; 0.8 µg/mL (≈ 5.26 µM) in test [4]; 0.87 µg/mL (≈ 5.72 µM) in [5]; 0.79 µg/mL (≈ 5.19 µM) in [6].
